Test results taken from ChEMBL document CHEMBL3804761, “Synthesis of a stable and orally bioavailable englerin analogue” (Bioorg Med Chem Lett, 2016).

Columns and labels:
Type in all cases: functional
NCI-H226 = test: Growth inhibition of human NCI-H226 cells assessed as cell growth at 10 uM incubated for 48 hrs by sulforhodamine B assay relative to control; conditions: NCI-H226, 48 h, read-out: Activity
In short: (§1)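 Run in the standard NCI 60-cell-line screen. Cells were exposed to drug for two days, and the read-out was sulforhodamine B staining. Compound was tested at a single final concentration of 10 µM in every line, and results are reported as growth percent.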

[1] = Growth inhibition of human COLO205 cells assessed as cell growth at 10 uM incubated for 48 hrs by sulforhodamine B assay relative to control; conditions: COLO 205, 48 h, read-out: Activity; in short: as §1
[2] = Growth inhibition of human OVCAR5 cells incubated for 48 hrs by sulforhodamine B assay; conditions: OVCAR-5, 48 h
In short: (§2)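 NCI 60-cell-line panel, standard protocol. Cells exposed to compound for two days, growth read by sulforhodamine B staining. Tested at five 10-fold dilutions, top concentration 100 µM, to give dose-response curves.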

[3] = Growth inhibition of human UACC257 cells assessed as cell growth at 10 uM incubated for 48 hrs by sulforhodamine B assay relative to control; conditions: UACC-257, 48 h, read-out: Activity
In short: (§3)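 NCI 60-cell line standard protocol, one-dose screen: single final concentration 10 µM, 2-day drug exposure, sulforhodamine B (SRB) endpoint; read-out is growth percent relative to untreated control.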

[4] = Growth inhibition of human SF295 cells assessed as cell growth at 10 uM incubated for 48 hrs by sulforhodamine B assay relative to control; conditions: SF-295, 48 h, read-out: Activity; in short: as §1
ACHN = test: Growth inhibition of human ACHN cells assessed as cell growth at 10 uM incubated for 48 hrs by sulforhodamine B assay relative to control; conditions: read-out: Activity; in short: as §1
786-0 [5] = test: Growth inhibition of human 786-0 cells incubated for 48 hrs by sulforhodamine B assay; conditions: 786-0, 48 h; in short: as §2
HT-29 = test: Growth inhibition of human HT-29 cells incubated for 48 hrs by sulforhodamine B assay; conditions: HT-29, 48 h; in short: as §2
[6] = Growth inhibition of human UACC62 cells incubated for 48 hrs by sulforhodamine B assay; conditions: UACC-62, 48 h
In short: (§4)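 Tested in the standard NCI 60-cell-line protocol with two-day drug exposure and a sulforhodamine B endpoint. Compounds were first screened at a single final concentration of 10 µM, reported as growth percent. They were then run as five 10-fold dilutions starting from a high concentration of 100 µM to give dose-response curves.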

MDA-MB-231 = test: Growth inhibition of human MDA-MB-231 cells incubated for 48 hrs by sulforhodamine B assay; conditions: MDA-MB-231, 48 h; in short: as §2
[7] = Growth inhibition of human MOLT4 cells incubated for 48 hrs by sulforhodamine B assay; conditions: MOLT-4, 48 h; in short: as §2
A498 = test: Growth inhibition of human A498 cells incubated for 48 hrs by sulforhodamine B assay; conditions: A498, 48 h
[8] = Growth inhibition of human SF539 cells assessed as cell growth at 10 uM incubated for 48 hrs by sulforhodamine B assay relative to control; conditions: SF-539, 48 h, read-out: Activity
In short: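 Single-dose screen in the NCI 60-cell-line panel at one final concentration of 10 µM. Two-day drug exposure with a sulforhodamine B endpoint. Values are growth percent for each cell line.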

T47D = test: Growth inhibition of human T47D cells assessed as cell growth at 10 uM incubated for 48 hrs by sulforhodamine B assay relative to control; conditions: read-out: Activity; in short: as §3
[9] = Growth inhibition of human OVCAR8 cells assessed as cell growth at 10 uM incubated for 48 hrs by sulforhodamine B assay relative to control; conditions: OVCAR-8, 48 h, read-out: Activity; in short: as §1
[10] = Growth inhibition of human Hs 578T cells assessed as cell growth at 10 uM incubated for 48 hrs by sulforhodamine B assay relative to control; conditions: read-out: Activity
786-0 [11] = test: Growth inhibition of human 786-0 cells assessed as cell growth at 10 uM incubated for 48 hrs by sulforhodamine B assay relative to control; conditions: 786-0, 48 h, read-out: Activity; in short: as §1
NCI/ADR-RES = test: Growth inhibition of human NCI/ADR-RES cells incubated for 48 hrs by sulforhodamine B assay; in short: as §2
[12] = Growth inhibition of human UACC257 cells incubated for 48 hrs by sulforhodamine B assay; conditions: UACC-257, 48 h; in short: as §4
NCI-H322M = test: Growth inhibition of human NCI-H322M cells incubated for 48 hrs by sulforhodamine B assay; in short: as §2
[13] = Growth inhibition of human TK10 cells incubated for 48 hrs by sulforhodamine B assay; conditions: TK-10, 48 h; in short: as §4
SK-MEL-28 = test: Growth inhibition of human SK-MEL-28 cells incubated for 48 hrs by sulforhodamine B assay; conditions: SK-MEL-28, 48 h; in short: as §2
[14] = Growth inhibition of human SW620 cells incubated for 48 hrs by sulforhodamine B assay; conditions: SW-620, 48 h; in short: as §4
[15] = Growth inhibition of human SKOV3 cells assessed as cell growth at 10 uM incubated for 48 hrs by sulforhodamine B assay relative to control; conditions: SK-OV-3, 48 h, read-out: Activity; in short: as §1
SK-MEL-2 = test: Growth inhibition of human SK-MEL-2 cells incubated for 48 hrs by sulforhodamine B assay; conditions: SK-MEL-2, 48 h; in short: as §2
[16] = Growth inhibition of human HOP62 cells assessed as cell growth at 10 uM incubated for 48 hrs by sulforhodamine B assay relative to control; conditions: HOP-62, 48 h, read-out: Activity; in short: as §1
NCI-H460 = test: Growth inhibition of human NCI-H460 cells assessed as cell growth at 10 uM incubated for 48 hrs by sulforhodamine B assay relative to control; conditions: NCI-H460, 48 h, read-out: Activity; in short: as §1
SR = test: Growth inhibition of human SR cells incubated for 48 hrs by sulforhodamine B assay; in short: as §4
[17] = read-out: pLC50 (the source's name) (converted)

## C/C(=C\C(=O)O[C@H]1[C@@H]2[C@H](C)CC[C@H]2[C@]2(C)O[C@@]1(C(C)C)C[C@H]2NC(=O)CO)c1ccccc1
NCI-H226
  growth at 10 µM: 90.7%
[1]
  growth at 10 µM: 107%
[2]
  GI50: 70.8 µM
  LC50: > 100 µM
[2]; read-out: pTGI (converted)
  TGI: > 100 µM
[3]
  growth at 10 µM: 92.4%
[4]
  growth at 10 µM: 97.8%
ACHN
  growth at 10 µM: 27.9%
786-0 [5]
  GI50: 33.9 µM
  LC50: > 100 µM
786-0 [5]; read-out: pTGI (converted)
  TGI: > 100 µM
HT-29
  GI50: 40.7 µM
  LC50: > 100 µM
HT-29; read-out: pTGI (converted)
  TGI: > 100 µM
[6]
  GI50: 35.5 µM
  LC50 (lethal concentration, 50% net cell kill): > 100 µM
[6]; read-out: pTGI (converted)
  TGI: > 100 µM
MDA-MB-231
  GI50: 38 µM
MDA-MB-231; [17]
  CC50: > 100 µM
MDA-MB-231; read-out: pTGI (converted)
  TGI: > 100 µM
[7]
  GI50: 25.7 µM
  LC50: > 100 µM
[7]; read-out: pTGI (converted)
  TGI: 81.3 µM
A498
  LC50: 23.4 µM
A498; read-out: GI50
  GI50: 1.15 µM
A498; read-out: pGI50 (converted)
  GI50: 1.15 µM
A498; read-out: pTGI (converted)
  TGI: 4.27 µM
[8]
  growth at 10 µM: 91.2%
T47D
  growth at 10 µM: 89.3%
[9]
  growth at 10 µM: 61.2%
[10]
  growth at 10 µM: -8.92%
786-0 [11]
  growth at 10 µM: 93.5%
NCI/ADR-RES
  GI50: 7.94 µM
  LC50: > 100 µM
NCI/ADR-RES; read-out: pTGI (converted)
  TGI: 69.2 µM
[12]
  GI50: 34.7 µM
[12]; [17]
  CC50: > 100 µM
[12]; read-out: pTGI (converted)
  TGI: > 100 µM
NCI-H322M
  GI50: > 100 µM
  LC50: > 100 µM
NCI-H322M; read-out: pTGI (converted)
  TGI: > 100 µM
[13]
  GI50: 83.2 µM
[13]; [17]
  CC50: > 100 µM
[13]; read-out: pTGI (converted)
  TGI: > 100 µM
SK-MEL-28
  GI50: 45.7 µM
  LC50: > 100 µM
SK-MEL-28; read-out: pTGI (converted)
  TGI: > 100 µM
[14]
  GI50: 45.7 µM
  LC50 (50% lethal concentration): > 100 µM
[14]; read-out: pTGI (converted)
  TGI: > 100 µM
[15]
  growth at 10 µM: 110%
SK-MEL-2
  GI50: 31.6 µM
  LC50: > 100 µM
SK-MEL-2; read-out: pTGI (converted)
  TGI: > 100 µM
[16]
  growth at 10 µM: 97.6%
NCI-H460
  growth at 10 µM: 106%
SR
  GI50: 26.3 µM
  LC50: > 100 µM
SR; read-out: pTGI (converted)
  TGI: 74.1 µM
